Laboratory results: publication PMC11634041 (Nature, 2024)

How the values were obtained:
[1] = target: spHCN (R332C background, Alexa-488 labelled, called WT) (Strongylocentrotus purpuratus, UniProt O76977, R332C/M375L); assay: two-electrode voltage clamp, oocytes; type: cell-based; settings: 100 μM ZD7288; pore blocker control; Alexa-488-labelled channel
human HCN1 (full length) = target: T1, human HCN1 (full length) (Homo sapiens, UniProt O60741); assay: two-electrode voltage clamp, oocytes; type: cell-based; settings: 30 μM propofol, 20 min incubation; pH 7.4; allosteric inhibitor
T1 sequence (O60741 1-890): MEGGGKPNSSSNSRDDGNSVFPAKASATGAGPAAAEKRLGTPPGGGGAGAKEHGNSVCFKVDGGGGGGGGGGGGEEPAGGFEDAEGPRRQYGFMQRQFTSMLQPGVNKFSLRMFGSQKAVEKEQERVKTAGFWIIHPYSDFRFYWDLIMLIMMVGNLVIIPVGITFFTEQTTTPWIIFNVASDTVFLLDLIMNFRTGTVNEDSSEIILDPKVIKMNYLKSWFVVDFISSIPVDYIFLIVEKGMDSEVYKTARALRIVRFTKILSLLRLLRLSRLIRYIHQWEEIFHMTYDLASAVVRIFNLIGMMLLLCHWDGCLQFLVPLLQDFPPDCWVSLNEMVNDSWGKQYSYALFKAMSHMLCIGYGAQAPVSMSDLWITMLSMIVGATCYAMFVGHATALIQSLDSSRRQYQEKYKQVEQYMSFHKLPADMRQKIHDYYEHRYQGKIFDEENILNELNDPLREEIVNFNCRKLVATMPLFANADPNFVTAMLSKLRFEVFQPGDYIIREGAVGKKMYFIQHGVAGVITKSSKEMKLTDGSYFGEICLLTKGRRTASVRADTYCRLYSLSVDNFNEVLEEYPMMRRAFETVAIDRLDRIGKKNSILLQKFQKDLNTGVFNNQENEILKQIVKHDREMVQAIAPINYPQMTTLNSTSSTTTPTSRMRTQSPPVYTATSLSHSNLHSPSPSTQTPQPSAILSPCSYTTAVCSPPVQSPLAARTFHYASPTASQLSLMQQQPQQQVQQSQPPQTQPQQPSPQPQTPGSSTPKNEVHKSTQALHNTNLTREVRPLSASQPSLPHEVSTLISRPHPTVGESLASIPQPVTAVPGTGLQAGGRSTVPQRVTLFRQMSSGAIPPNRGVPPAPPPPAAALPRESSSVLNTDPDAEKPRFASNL
Outline: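 Full-length human HCN1 RNA (wild type or mutant), made by in vitro transcription, injected into defolliculated Xenopus laevis oocytes. Oocytes stored at 16°C in 1:2 diluted L-15 medium with 2.5% penicillin-streptomycin and 5 mM HEPES pH 7.5. Two-electrode clamp used 3 M KCl-filled electrodes (0.1–0.5 MΩ current, 1–5 MΩ voltage).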

cryo-EM structure = target: the molecule itself; assay: cryo-EM structure

## CCN(c1ccccc1)c1cc(NC)[n+](C)c(C)n1 [ZD7288]
[1]
  two-electrode voltage clamp, oocytes: currents from spHCN M375L channels are blocked by the HCN-channel blocker ZD7288

## CC(C)c1cccc(C(C)C)c1O [propofol, 2,6-di-iso-propylphenol]
Human HCN1 (full length)
  ΔV1/2 (mV) / I / Iapo (%): −30.9 ± 6.4 mV

B1: human HCN1EM M305L in lipid nanodiscs (natural protein, UniProt O60741 1-890, looked up)
chain: MEGGGKPNSSSNSRDDGNSVFPAKASATGAGPAAAEKRLGTPPGGGGAGAKEHGNSVCFKVDGGGGGGGGGGGGEEPAGGFEDAEGPRRQYGFMQRQFTSMLQPGVNKFSLRMFGSQKAVEKEQERVKTAGFWIIHPYSDFRFYWDLIMLIMMVGNLVIIPVGITFFTEQTTTPWIIFNVASDTVFLLDLIMNFRTGTVNEDSSEIILDPKVIKMNYLKSWFVVDFISSIPVDYIFLIVEKGMDSEVYKTARALRIVRFTKILSLLRLLRLSRLIRYIHQWEEIFHMTYDLASAVVRIFNLIGMLLLLCHWDGCLQFLVPLLQDFPPDCWVSLNEMVNDSWGKQYSYALFKAMSHMLCIGYGAQAPVSMSDLWITMLSMIVGATCYAMFVGHATALIQSLDSSRRQYQEKYKQVEQYMSFHKLPADMRQKIHDYYEHRYQGKIFDEENILNELNDPLREEIVNFNCRKLVATMPLFANADPNFVTAMLSKLRFEVFQPGDYIIREGAVGKKMYFIQHGVAGVITKSSKEMKLTDGSYFGEICLLTKGRRTASVRADTYCRLYSLSVDNFNEVLEEYPMMRRAFETVAIDRLDRIGKKNSILLQKFQKDLNTGVFNNQENEILKQIVKHDREMVQAALPRESSSVLNTDPDAEKPRFASNL
cryo-EM structure
  binding result: binds
